The results in this text go back to the array DNA melting data of Ke et al. (doi:10.1101/2024.01.08.574731).

Series [1] is described as follows: folding enthalpy; higher = less favourable; fluorescence melt of hairpins on a sequencing array, two-state fit. As to conditions: sodium 0.088 M. An outline of the steps:
(§1)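 Library hairpins on a sequenced MiSeq flow cell carried annealed Cy3 and quencher oligos, and their Cy3 fluorescence was imaged in 50 mM Na-HEPES pH 8.0 with 25 mM NaCl, in 2.5 °C steps up to 60 °C. Signals were normalised to Cy3 before quenching and to control constructs. Melting temperature and folding enthalpy were obtained from bootstrapped two-state fits, combined by inverse-variance weighting across four replicates, and the fitted temperatures were then raised by 9.35 °C to match UV melts.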

A short description of series [2]: melting temperature; fluorescence melt of hairpins on a sequencing array, two-state fit, raised by 9.35 °C to match UV melts. As to conditions: sodium 0.088 M. In a few lines:
as §1

As to GATCCCGACGGGATC ((((((...)))))), the folding enthalpy in series [1] is -28.4 kcal/mol. In series [2], the Tm is 68 °C.
For the sequence GATCCCGCCGGGATC ((((((...)))))), the folding enthalpy in series [1] is -39.7 kcal/mol. In addition, the Tm in series [2] is 67.6 °C.
In the case of GATCCCGCTCGGGATC ((((((....)))))), in series [1], the folding enthalpy is -34 kcal/mol. Further, the Tm in series [2] was 65.8 °C.
Taken in the same sequence, the figures for GATCCCGGAAACAGGATC (((((.(....).))))) were -28.8 kcal/mol and 38.8 °C.
Taken in the same sequence, the figures for GATCCCGGATGGGATC ((((((....)))))) were -28 kcal/mol and 67.8 °C.
On to GATCCCGGGGGGGATC ((((((....)))))), for which the folding enthalpy in series [1] is -33.7 kcal/mol. Moreover, the Tm in series [2] is 62 °C.
Taken in the same sequence, the figures for GATCCCGTCCGGGATC ((((((....)))))) were -42 kcal/mol and 67.9 °C.
Taken in the same sequence, the figures for GATCCCGTCTGGGATC ((((((....)))))) were -39.2 kcal/mol and 65.5 °C.
Taken in the same sequence, the figures for GATCCCGTGGGGGATC ((((((....)))))) were -31.9 kcal/mol and 60 °C.
Consider GATCCCTAAGGGGATC ((((((....)))))), for which the folding enthalpy in series [1] was -35.2 kcal/mol. In addition, in series [2], the Tm was 61.1 °C.
Taken in the same sequence, the figures for GATCCCTAATGGGATC ((((((....)))))) were -38.3 kcal/mol and 57.6 °C.
Taken in the same sequence, the figures for GATCCCTACAGGGATC ((((((....)))))) were -36.2 kcal/mol and 65.6 °C.
Taken in the same sequence, the figures for GATCCCTATAGGGATC ((((((....)))))) were -45.4 kcal/mol and 65.6 °C.
For the sequence GATCCCTCAAGGGATC ((((((....)))))), in series [1], the folding enthalpy is -40 kcal/mol. For the same sequence, the Tm in series [2] stood at 60.9 °C.
With GATCCCTCTCGGGATC ((((((....)))))), the folding enthalpy in series [1] was -34.3 kcal/mol. In series [2], the Tm was determined as 63.5 °C.
Take GATCCCTGAAGGGATC ((((((....)))))): the folding enthalpy in series [1] was -32.8 kcal/mol. Further, in series [2], the Tm stood at 64.1 °C.
On to GATCCCTGACGGGATC ((((((....)))))), for which the folding enthalpy in series [1] was -38.6 kcal/mol. Also, the Tm in series [2] was 58.1 °C.
For GATCCCTGAGGGATC ((((((...)))))), in series [1], the folding enthalpy is -34.7 kcal/mol. Besides, the Tm in series [2] was 59.6 °C.
Taken in the same sequence, the figures for GATCCCTGCTGGGATC ((((((....)))))) were -39.5 kcal/mol and 60.2 °C.
On to GATCCCTTAAGGGATC ((((((....)))))), for which, in series [1], the folding enthalpy is -39.4 kcal/mol. In series [2], the Tm was 65.6 °C.
Regarding GATCCCTTTGGGATC ((((((...)))))), the folding enthalpy in series [1] is -40.6 kcal/mol. The Tm in series [2] stood at 63.5 °C.
Taken in the same sequence, the figures for GATCCGAAACCGGATC ((((((....)))))) were -38 kcal/mol and 53.4 °C.
Taken in the same sequence, the figures for GATCCGAAAGCGGATC ((((((....)))))) were -34 kcal/mol and 53.1 °C.
Taken in the same sequence, the figures for GATCCGAACCCGGATC ((((((....)))))) were -38.9 kcal/mol and 54.8 °C.
Regarding GATCCGAAGGCGGATC ((((((....)))))), in series [1], the folding enthalpy was -28.4 kcal/mol. For the same sequence, the Tm in series [2] turned out to be 52.3 °C.
Taken in the same sequence, the figures for GATCCGAATACGGATC ((((((....)))))) were -38.6 kcal/mol and 57.5 °C.
Taken in the same sequence, the figures for GATCCGACTACGGATC ((((((....)))))) were -35.6 kcal/mol and 57.1 °C.
Taken in the same sequence, the figures for GATCCGACTCGGATC ((((((...)))))) were -38.9 kcal/mol and 55.7 °C.
As to GATCCGAGGACGGATC ((((((....)))))), the folding enthalpy in series [1] is -33.9 kcal/mol. Further, the Tm in series [2] was 56.5 °C.
Turning to GATCCGAGGGCGGATC ((((((....)))))), the folding enthalpy in series [1] is -31.5 kcal/mol. In addition, the Tm in series [2] amounted to 55.3 °C.
With GATCCGATGCCGGATC ((((((....)))))), in series [1], the folding enthalpy was -40.1 kcal/mol. In addition, in series [2], the Tm came out at 56.1 °C.
On to GATCCGCAACCGGATC ((((((....)))))), for which the folding enthalpy in series [1] was -39.3 kcal/mol. Besides, the Tm in series [2] was 55.1 °C.
Taken in the same sequence, the figures for GATCCGCACGCGGATC ((((((....)))))) were -39.1 kcal/mol and 67.6 °C.
Taken in the same sequence, the figures for GATCCGCAGACGGATC ((((((....)))))) were -36.3 kcal/mol and 60.8 °C.
Taken in the same sequence, the figures for GATCCGCAGCGGATC ((((((...)))))) were -54.5 kcal/mol and 54.8 °C.
For the sequence GATCCGCATACGGATC ((((((....)))))), in series [1], the folding enthalpy is -37.9 kcal/mol. Further, the Tm in series [2] was 61.5 °C.
Taken in the same sequence, the figures for GATCCGCATGCGGATC ((((((....)))))) were -30.3 kcal/mol and 69 °C.
For the sequence GATCCGCATTCGGATC ((((((....)))))), in series [1], the folding enthalpy is -36.1 kcal/mol. The Tm in series [2] was 59.8 °C.
Taken in the same sequence, the figures for GATCCGCCACGGATC ((((((...)))))) were -37 kcal/mol and 57.2 °C.
Taken in the same sequence, the figures for GATCCGCCTCCGGATC ((((((....)))))) were -34.5 kcal/mol and 56.1 °C.
Turning to GATCCGCCTCGGATC ((((((...)))))), the folding enthalpy in series [1] was -30 kcal/mol. In series [2], the Tm is 56.7 °C.
Taken in the same sequence, the figures for GATCCGCCTGCGGATC ((((((....)))))) were -40.3 kcal/mol and 69.2 °C.
Taken in the same sequence, the figures for GATCCGCGCTCGGATC ((((((....)))))) were -37.3 kcal/mol and 57.4 °C.
Taken in the same sequence, the figures for GATCCGCGGCGGATC ((((((...)))))) were -50.8 kcal/mol and 57.7 °C.
For GATCCGCGTACGGATC ((((((....)))))), in series [1], the folding enthalpy was -35.3 kcal/mol. Further, the Tm in series [2] was 60.4 °C.
Taken in the same sequence, the figures for GATCCGCTACCGGATC ((((((....)))))) were -48 kcal/mol and 56.8 °C.
Taken in the same sequence, the figures for GATCCGCTCCCGGATC ((((((....)))))) were -35.8 kcal/mol and 56.9 °C.
Taken in the same sequence, the figures for GATCCGGAGTCGGATC ((((((....)))))) were -36.4 kcal/mol and 55.7 °C.
For GATCCGGATCCGGATC ((((((....)))))), the folding enthalpy in series [1] is -51.4 kcal/mol. Moreover, the Tm in series [2] came to 61.3 °C.
Taken in the same sequence, the figures for GATCCGGCAGCGGATC ((((((....)))))) were -37.8 kcal/mol and 59.4 °C.
Taken in the same sequence, the figures for GATCCGGCATCGGATC ((((((....)))))) were -45.5 kcal/mol and 64.8 °C.
Taken in the same sequence, the figures for GATCCGGCCACGGATC ((((((....)))))) were -41.6 kcal/mol and 67.5 °C.
With GATCCGGCCCGGATC ((((((...)))))), the folding enthalpy in series [1] is -30.7 kcal/mol. In addition, the Tm in series [2] stood at 58.9 °C.
For GATCCGGCGCGGATC ((((((...)))))), in series [1], the folding enthalpy is -37.1 kcal/mol. In addition, the Tm in series [2] worked out at 59.3 °C.
Taken in the same sequence, the figures for GATCCGGCGGCGGATC ((((((....)))))) were -41.5 kcal/mol and 58.7 °C.
GATCCGGCTCCGGATC ((((((....)))))): the folding enthalpy in series [1] is -38.4 kcal/mol. Moreover, in series [2], the Tm worked out at 59.1 °C.
Taken in the same sequence, the figures for GATCCGGCTCGGATC ((((((...)))))) were -39.6 kcal/mol and 59.7 °C.
Taken in the same sequence, the figures for GATCCGGGGTCGGATC ((((((....)))))) were -47.9 kcal/mol and 56.7 °C.
Taken in the same sequence, the figures for GATCCGGGTACGGATC ((((((....)))))) were -36 kcal/mol and 67.9 °C.
Take GATCCGGGTCCGGATC ((((((....)))))): the folding enthalpy in series [1] is -39.1 kcal/mol. Besides, the Tm in series [2] amounted to 62.5 °C.
With GATCCGGGTGCGGATC ((((((....)))))), the folding enthalpy in series [1] was -41 kcal/mol. The Tm in series [2] came out at 63.2 °C.
Taken in the same sequence, the figures for GATCCGGGTTCGGATC ((((((....)))))) were -44.7 kcal/mol and 58.5 °C.
Consider GATCCGTAATCGGATC ((((((....)))))), for which the folding enthalpy in series [1] was -34.4 kcal/mol. The Tm in series [2] was found to be 57 °C.
Taken in the same sequence, the figures for GATCCGTATGCGGATC ((((((....)))))) were -40.3 kcal/mol and 63.2 °C.
Taken in the same sequence, the figures for GATCCGTCAGCGGATC ((((((....)))))) were -42.6 kcal/mol and 57.4 °C.
Regarding GATCCGTCCGCGGATC ((((((....)))))), the folding enthalpy in series [1] was -36.7 kcal/mol. Moreover, the Tm in series [2] worked out at 61 °C.
Taken in the same sequence, the figures for GATCCGTCTCGGATC ((((((...)))))) were -42.8 kcal/mol and 59.7 °C.
In the case of GATCCGTGGCGGATC ((((((...)))))), in series [1], the folding enthalpy was -41.5 kcal/mol. Further, the Tm in series [2] was 56.3 °C.
Taken in the same sequence, the figures for GATCCGTTTCCGGATC ((((((....)))))) were -41.2 kcal/mol and 58.9 °C.
For the sequence GATCCGTTTTCGGATC ((((((....)))))), the folding enthalpy in series [1] is -42.2 kcal/mol. In addition, the Tm in series [2] came to 61.8 °C.
On to GATCCTAAAAGGATC ((((((...)))))), for which the folding enthalpy in series [1] was -36.3 kcal/mol. In addition, the Tm in series [2] stood at 54.3 °C.
Taken in the same sequence, the figures for GATCCTAAGCAGGATC ((((((....)))))) were -29.9 kcal/mol and 52.9 °C.
Taken in the same sequence, the figures for GATCCTACCGAGGATC ((((((....)))))) were -39.2 kcal/mol and 51.2 °C.
In the case of GATCCTACTTAGGATC ((((((....)))))), the folding enthalpy in series [1] was -37.3 kcal/mol. Further, the Tm in series [2] amounted to 53.2 °C.
With GATCCTAGCGAGGATC ((((((....)))))), the folding enthalpy in series [1] was -32.9 kcal/mol. Also, the Tm in series [2] is 52.8 °C.
Taken in the same sequence, the figures for GATCCTAGGAGGATC ((((((...)))))) were -35.3 kcal/mol and 54.1 °C.
